An excerpt weighted towards active compounds, which were near 3.1% of everything screened.
Apaf1 inhib: inhibitors of human Apaf-1 apoptosome, primary screen, biochemical, DEVD-Rh110 fluorescence, uHTS | reconstituted apoptosome caspase-3 activity | inhibition, % at 20 µM | actives 0.71% (n = 330,000); active = inhibition of at least 40% at 20 µM;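 also: plate controls were DMSO wells for no effect and DEVD-CHO caspase inhibitor wells for full effect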
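Assay system: Apoptosome proteins | Medium: pH 7.5 Hepes buffer with CHAPS, BSA, DTT | Also added: Cytochrome c and DEVD-Rh110 substrate | Times: 30 min plus 50 min, RT | Detection: Rhodamine 110 fluorescence at Ex 480/Em 540 nm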
UBC13 polyUb: UBC13 polyubiquitin chain formation inhibitors, primary screen, biochemical, TR-FRET, uHTS; actives 0.47% (n = 330,000); Ubiquitin-conjugating enzyme E2 N (Homo sapiens), P61088; AID 485273, 2010; inhibition, % at 20 µM; in the data active = inhibition above about 45%, passing the limit was not always enough
MEKK2 mut-MEK5: MEK5 binding signal on mutant MEKK2 PB1, primary screen, biochemical, multiplex bead flow cytometry, Alexa488-MEK5; actives 0.35% (n = 290,000); Alexa488-MEK5 binding to MEKK2 mutant; percent response, % at 10 µM; in the data active = percent response above about 24%, passing the limit was not always enough
MEKK3 PB1 HTS: modulators of MEKK3-MEK5 PB1 binding, primary screen, biochemical, wildtype MEKK3, multiplex bead flow cytometry, Alexa488-MEK5; actives 1.4% (n = 290,000); binding response (% of control), % at 10 µM; AID 1529, 2009; bead-based flow cytometry, Alexa488-MEK5 binding to MEKK3; actives lie on both sides; 0 = blocked by unlabeled MEK5, 100 = vehicle; Mitogen-activated protein kinase kinase kinase 3 (Homo sapiens), Q99759;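 active = binding response more than 3 SD above or below the average of its plate-row segment, actives on both sides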;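 also: Alexa488 bead fluorescence after subtracting the streptavidin-only scavenger bead signal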
PREPL inhibitor: PREPL enzyme inhibitors, primary screen, biochemical, fluorescence polarization; inhibition, % at 5.96 µM; AID 2751, 2010; Prolyl endopeptidase-like (Homo sapiens), Q4J6C6; actives 0.68% (n = 320,000); recombinant PREPL, fluorescence polarization activity-based probe;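 also: 0% = enzyme with DMSO and 100% = wells lacking enzyme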
MEKK2wt PB1 HTS: modulators of MEK5 binding to wildtype MEKK2, primary screen, biochemical, multiplex bead flow cytometry, Alexa488-MEK5; Mitogen-activated protein kinase kinase kinase 2 (Homo sapiens), Q9Y2U5; Alexa488-MEK5 binding to MEKK2 WT; actives lie on both sides; binding response (% of control), % at 10 µM; actives 1.1% (n = 290,000); in the data active = binding response below about 67% or above about 130%
PREPL confirm: human PREPL enzyme inhibitors, confirmation, biochemical, fluorescence polarization. AID 2803, 2010. shares compounds with PREPL inhibitor. inhibition, % at 5.96 µM. actives 67% (n = 2,000). recombinant PREPL, fluorescence polarization activity probe;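 also: 0% = protein with DMSO and 100% = wells lacking protein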
An asterisk follows results filed as active; . = no result shown; + = active, no number. Rule as the data show it, unless noted: active = inhibition above about 43%; inactive = the rest.

SMILES	Apaf1 inhib	UBC13 polyUb	MEKK2 mut-MEK5	MEKK3 PB1 HTS	PREPL inhibitor	MEKK2wt PB1 HTS	PREPL confirm
CN(C)c1ccc(C(CNC(=O)c2ccccc2F)c2c[nH]c3ccccc23)cc1 (centres undefined)	22	-32	-8	96	47*	89	51*
COc1cc(C)c(CN2CCC(n3nccc3NC(=O)C3CCOC3)CC2)cc1C (centres undefined)	10	0	10	101	7	105	.
Cc1c(N)cccc1N	2	-3	.	.	50*	.	15
O=C(C1=C[C@@H](c2ccccc2)C[C@@H](OCc2ccc(CO)cc2)O1)N1CCN(Cc2ccc3c(c2)OCO3)CC1	21	15	6	108	51*	100	56*
CC1CCN(Cc2c(O)ccc3c(=O)c(-c4nc5ccccc5s4)c(N)oc23)CC1	22	-19	7	109	44*	120	39
COc1ccc(CCNC(=O)C2CC(=O)N(c3ccc(C)cc3)C2)cc1OC (centres undefined)	4	-3	3	102	-3	105	.
O=C(Cc1ccccc1)Nc1cccc(N2CCCC2)c1	1	1	1	95	51*	95	19
CCOc1ccc2c(C)nc(NC3=NC(C)(C)C=C(C)N3)nc2c1	10	37	10	103	19	128	.
Nc1nc(Nc2ccccc2)nc(NCc2ccco2)c1[N+](=O)[O-]	33	-2	-2	105	-15	99	.
Cc1cc(N)ccc1-n1c(C)ccc1C	10	-4	-7	91	59*	90	11
Cc1cc(S(=O)(=O)NCCCN2CCOCC2)c(C)cc1Cl	2	3	7	104	.	108	.
Cc1cc(N2CCN(C)CC2)nc2ccc(NC(=O)CCC3CCCC3)cc12	16	16	22	107	8	129	.
CC(=O)Nc1ccc(NC(=O)CCc2c(C)noc2C)cc1	-5	1	.	.	.	.	.
O=C(CSc1ncccn1)n1c2c(c3ccccc31)CCCC2	-4	11	5	108	9	103	.
Cc1cc(Cl)c(C)c(S(=O)(=O)Oc2ccccc2NC(=O)CCC(=O)O)c1Cl	-6	2	.	.	-12	.	.
CN1CCN(C2=Nc3cc(F)ccc3Cc3ccccc32)CC1	-5	-10	3	102	14	109	.
CCN(CC)CCN(C(=O)c1ccc([N+](=O)[O-])cc1)c1nc2c(OC)cccc2s1	-1	0	0	105	-8	112	.
COCCN1CCCC(CNCc2cn(C)nc2-c2ccc(Oc3ccccc3)cc2)C1 (centres undefined)	4	18	1	101	43*	124	32
COc1ccc(N2CCN(c3oc(-c4ccco4)nc3C#N)CC2)cc1	-11	6	2	96	44*	98	35
Cc1nc2cc(N)ccc2n1C1CCCCC1	10	-6	-3	95	49*	97	6
O=C(c1ccc(CNc2c(N3CCCC3)c(=O)c2=O)cc1)N1CC=C(c2ccccc2)CC1	15	2	-3	96	43*	96	42
CC(Sc1ccc(Cl)cc1)C(=O)Nc1ccc2c(c1)OCO2 (centres undefined)	-2	3	2	108	-7	96	.
COC(=O)CCC(=O)OC1(C)C(=O)C=C2C=C(C3CC3)N(Cc3ccc(OC)cc3)C=C2C1=O (centres undefined)	35	-43	6	100	59*	96	43
CC(C)Cn1cc(C(=O)N2CCN(c3ccccn3)CC2)c2c3ccccc3n(C)c2c1=O	1	19	6	107	51*	103	43
CCCCN(C(=O)c1cc2c(s1)CCC2)c1c(N)n(CCC)c(=O)[nH]c1=O	5	-7	.	.	.	.	.
SMILES	Apaf1 inhib	UBC13 polyUb	MEKK2 mut-MEK5	MEKK3 PB1 HTS	PREPL inhibitor	MEKK2wt PB1 HTS	PREPL confirm
O=C(CCN1C(=O)S/C(=C\C=C\c2ccccc2)C1=O)Nc1ccc(O)cc1	2	-1	-2	98	43*	96	34
O=C(C[C@H]1C/C=C\C[C@@H](Cc2ccc(F)cc2)C(=O)OC[C@H]2CCCN2C1=O)N[C@@H](CO)Cc1ccccc1	6	20	.	.	60*	.	51*
Cc1ccc(Cl)cc1NC(=O)C[n+]1ccc(Cc2ccc([N+](=O)[O-])cc2)cc1	4	31	.	.	67*	.	6
COc1ccc2sc(-c3ccc(N(C)C)cc3)c(C#Cc3cncn3C)c2c1	31	35	.	.	46*	.	40
CC(C)(C)[C@@H]1COC(=O)[C@H](Cc2ccc(F)cc2)CC/C=C\C[C@@H](CC(=O)NCCO)C(=O)N1	1	-3	.	.	49*	.	35
CC(C)(C)c1ccc(OCCC(=O)Nc2ccc(N3CCOCC3)cc2N2CCOCC2)cc1	37	2	.	.	49*	.	42
CC1(C)CCCN(Cc2c(O)ccc3c(=O)c(-c4nc5ccccc5s4)c(N)oc23)C1	-9	3	0	108	44*	114	38
CCN(C(=O)COC(=O)c1ccc[nH]c1=O)c1cccc2ccccc12	-5	16	.	.	0	.	.
CC(C)(C)c1cc(C(=O)NNC(=O)c2ccc(Cl)cc2)no1	2	-14	-17	89	8	93	.
O=C(Cc1ccc(Cl)cc1)NCc1ccccc1Cl	0	5	.	.	2	.	.
c1ccc2c(Nc3ccc(N4CCOCC4)cc3)nc(N3CCOCC3)nc2c1	9	-3	3	101	21	105	.
O=c1[nH]c(C2CCN(S(=O)(=O)/C=C/c3ccccc3)CC2)nc2c1nnn2Cc1ccccc1	28	6	-4	100	9	93	.
CCOc1ncccc1C(=O)Nc1cc(S(=O)(=O)N2CCCCC2)ccc1OC	9	30	.	.	1	.	.
COc1ccc(O[C@H]2C=C[C@@H](c3ccccc3)O[C@@H]2COC(=O)CC/C(C)=N/OC[C@@H](O)COCc2ccco2)cc1	13	4	-5	99	27	92	.
